Where two headings read alike, the source gives them in different places.
Legend:
[1] = molecular target: α-Glucosidase from Saccharomyces cerevisiae; assay: α-Glucosidase inhibitory assay; format: biochemical; settings: for IC50: read-out: α-glucosidase inhibition (IC50)
3T3-L1 cells [2] = assay: Cytotoxicity analysis; format: cell-based; settings: for % cell viability: MTT assay, 72 h
Method in brief: (§1)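 3T3-L1 cells grown in high-glucose DMEM with 10% FBS and 2 mM glutamine at 37 °C, 5% CO2. Seeded at 1 × 10^4 cells per well with 30 nM insulin in detection medium for 24–48 h. Test compound at 0.01–1000 μg/mL for 72 h. Then MTT (0.5 mg/mL in phosphate buffer) for 4 h, DMSO solubilisation, A570. % viability reported as mean of triplicates ± SD.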

Cytotoxicity analysis = format: cell-based; settings: mouse, 3T3-L1 cells
Method in brief: as §1

3T3-L1 cells [3] = assay: Glucose consumption assay in 3T3-L1 cells; format: cell-based; settings: Mus musculus
[4] = 3T3-L1, read-out: glucose consumption (IC50, μM)

| Compound | IC50 [1] | viability at 72 h (Cytotoxicity analysis) | IC50 (3T3-L1 cells [3]; [4]) | further results |
| --- | --- | --- | --- | --- |
| CN(C)C(=N)N=C(N)N [Metformin, reference compound] |  | 99.7% | 45.4 µM | IC50 (3T3-L1 cells [3]; 3T3-L1, read-out: glucose consumption (IC50, μg/mL)): 6.3 µg/mL |
| COc1ccc2oc3cccc(O)c3c(=O)c2c1 [Compound 4, 1-hydroxyl-7 methoxyxanthone] | > 100 µM | 102% | 23.2 µM |  |
| C[C@H]1C(=O)CC[C@@H]2[C@]1(C)CC[C@H]1[C@@]2(C)CC[C@@]2(C)[C@@H]3CC(C)(C)CC[C@]3(C)CC[C@]12C [Compound 9, friedelin] | > 100 µM | 101% | 18.5 µM |  |
| C[C@H]1O[C@H](O[C@H]2[C@H](O)[C@@H](O)[C@@H](O[C@H]3[C@H](O)[C@@H](O)C(O)O[C@@H]3CO)O[C@@H]2CO)[C@H](O)[C@@H](O)[C@@H]1N[C@H]1C=C(CO)[C@@H](O)[C@H](O)[C@H]1O (stereo partly drawn) [Acarbose, reference compound] |  |  |  | % inhibition at 200 μg/mL (α-glucosidase) ([1]; final concentration of 200 μg/mL): 98.9% |

Continued, in another order:

| IC50 [1] | Compound | viability at 72 h (Cytotoxicity analysis) | IC50 (3T3-L1 cells [3]; [4]) | further results |
| --- | --- | --- | --- | --- |
| 18 µM | cowanol [Compound 7] |  |  | % cell viability (3T3-L1 cells [2]): 100.9% |
| > 100 µM | O=c1c2cc(O)ccc2oc2cccc(O)c12 [Compound 3, 1,7-dihydroxyxanthone] | 105% |  |  |
| > 100 µM | CC(C)=CCC/C(C)=C/Cc1c(O)cc2oc3c(O)cccc3c(=O)c2c1O [Compound 5, mangostinone] | 93.1% | 16 µM |  |
| 13.1 µM | guttiferone I [Compound 2] |  |  | toxicity to cells (in words) (3T3-L1 cells [2]): without causing toxicity to cells; % cell viability (3T3-L1 cells [2]): 98.7%; toxicity to cells (in words) (3T3-L1 cells [2]; listed as Guttiferone I): without causing toxic effects |
